Experimental data of several laboratories.
Each line is one published result; the experiments were not run side by side.
Target: Bone morphogenetic protein receptor type-1A (BMPR1A, Homo sapiens, UniProt P36894)

`Nc1ncnc2occ(-c3ccc(NC(=O)Nc4cc(C(F)(F)F)ccc4F)cc3)c12` has a remaining signal of 100% (cell-free assay; 20 µM).
For `Cc1noc([C@H]2C[C@@H](c3ccc(C(F)(F)F)cc3)CN(C(=O)N3CCS(=O)(=O)C3)C2)n1`, the remaining binding was 100% (binding, competition with immobilised ligand; 1 µM).
With `CC(C)(C)c1nc(-c2cccc(NS(=O)(=O)c3c(F)cccc3F)c2F)c(-c2ccnc(N)n2)s1` the remaining activity was 48% (enzyme activity, inhibitor, radiometric; 1 µM).
With `Cc1ccc(C(=O)Nc2ccc(CN3CCN(C)CC3)c(C(F)(F)F)c2)cc1C#Cc1cnc2cccnn12` the remaining activity was 97% (enzyme activity; 23.5 nM).
`O=C(Nc1cnn(-c2csc(C(=O)NC3COC3)c2)c1)Nc1ccccc1Cl` has a remaining activity of 105% (enzyme activity, inhibitor; 5 µM).
The remaining activity of `CC(C)(C)c1nc2c(s1)c1nc(N)ncc1c1ccc(NS(=O)(=O)c3c(F)cccc3F)c(F)c12` is reported as 96% (enzyme activity, inhibitor, radiometric; 1 µM).
`Nc1cnc(N2CCc3cc(S(=O)(=O)Nc4c(F)cc(Cl)cc4F)cc(N4CCCC4=O)c32)nc1` gave a remaining binding of 91% (cell-free assay, competition with immobilised ligand; 1 µM).
The remaining activity of `Cc1sc(C(=O)NC2COC2)cc1-n1cc(NC(=O)Nc2c(F)cccc2Cl)cn1` is reported as 92.5% (enzyme activity, inhibitor; 10 µM).
For `CCOc1cc(-c2nncn2C)ccc1Nc1ncc2cc(C)nc(NCC(C)(C)C)c2n1`, the inhibition was no more than 15% (cell-free assay, TR-FRET; 1 µM).
